# In ChEMBL document CHEMBL4041550, “Structure-Activity Relationship Study of QL47: A Broad-Spectrum Antiviral Agent” (ACS Med Chem Lett, 2017):
# Key:
# [1] = Cytotoxicity against human HuH7 cells measured after 24 hrs by CellTiter-Glo luminescent cell viability assay; format: cell-based, Huh-7
# In short: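 DENV2-infected Huh7 cells treated across a concentration range; cell viability read 24 h later. CC50 (50% cytotoxicity) derived by non-linear regression; mean ± SD of experimental duplicates, n ≥ 2 repeats.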
# [2] = system: dengue virus type 2; assay: Antiviral activity against Dengue virus serotype 2 replicon harboring GVD mutant infected in HuH7 cells assessed as reduction in viral RNA translation at 2 uM measured at 6 hrs post infection by luciferase reporter gene assay relative to control; format: functional; set-up: scale not given: the % may be the effect or the level left
# In short: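 Huh7 cells transfected with in vitro-transcribed nonreplicative DENV2(GVD) reporter replicon RNA, then treated immediately with compound at 2 or 10 μM. Intracellular firefly luciferase activity read 6 h post-transfection as a measure of RNA translation and expressed relative to DMSO-treated samples. Mean ± SD of experimental duplicates, n = 3 repeats.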
# [3] = Half life in mouse hepatic microsomes at 1 uM in presence of NADPH by LC-MS/MS method; format: ADME, Microsome; settings: liver microsomes
# In short: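 Compound incubated with mouse liver microsomes; half-life (T1/2, min) of the compound reported as a measure of metabolic stability.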
# [4] = target: Serine/threonine-protein kinase pim-1 (Homo sapiens, UniProt P11309); assay: Inhibition of recombinant full length His-tagged human PIM1 expressed in baculovirus expression system by Z'-Lyte assay
# Chain of Serine/threonine-protein kinase pim-1 (P11309 whole entry): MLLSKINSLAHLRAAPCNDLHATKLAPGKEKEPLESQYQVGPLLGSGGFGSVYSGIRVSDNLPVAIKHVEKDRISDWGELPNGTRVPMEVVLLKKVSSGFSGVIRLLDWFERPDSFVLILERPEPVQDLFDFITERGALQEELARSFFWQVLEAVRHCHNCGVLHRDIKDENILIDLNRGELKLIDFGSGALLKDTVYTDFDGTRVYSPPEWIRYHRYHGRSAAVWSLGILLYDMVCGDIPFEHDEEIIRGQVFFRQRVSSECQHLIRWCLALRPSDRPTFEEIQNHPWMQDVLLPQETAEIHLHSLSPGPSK
# In short: (§1)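 IC50 against PIM1, PIM2, BTK and BMX determined with Z′-Lyte kinase activity assays.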
# [5] = target: Serine/threonine-protein kinase pim-2 (Homo sapiens, UniProt Q9P1W9); assay: Inhibition of recombinant full length GST-tagged human PIM2 expressed in baculovirus expression system by Z'-Lyte assay; in short: as §1
# Chain of Serine/threonine-protein kinase pim-2 (Q9P1W9 whole entry, the tested form may be a part): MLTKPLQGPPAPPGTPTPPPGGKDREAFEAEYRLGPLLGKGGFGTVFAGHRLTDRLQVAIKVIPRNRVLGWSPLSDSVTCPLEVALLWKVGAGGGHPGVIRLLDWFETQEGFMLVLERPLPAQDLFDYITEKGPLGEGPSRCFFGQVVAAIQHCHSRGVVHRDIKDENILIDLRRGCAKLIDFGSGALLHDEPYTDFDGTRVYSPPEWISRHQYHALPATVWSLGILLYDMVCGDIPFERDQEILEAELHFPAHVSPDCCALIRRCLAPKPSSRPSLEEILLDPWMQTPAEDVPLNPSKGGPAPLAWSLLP
# [6] = target: T1, Cytoplasmic tyrosine-protein kinase BMX (Homo sapiens, UniProt P51813); assay: Inhibition of recombinant full length His-tagged human BMX cytoplasmic domain expressed in baculovirus expression system by Z'-Lyte assay; in short: as §1
# T1 sequence (P51813 whole entry): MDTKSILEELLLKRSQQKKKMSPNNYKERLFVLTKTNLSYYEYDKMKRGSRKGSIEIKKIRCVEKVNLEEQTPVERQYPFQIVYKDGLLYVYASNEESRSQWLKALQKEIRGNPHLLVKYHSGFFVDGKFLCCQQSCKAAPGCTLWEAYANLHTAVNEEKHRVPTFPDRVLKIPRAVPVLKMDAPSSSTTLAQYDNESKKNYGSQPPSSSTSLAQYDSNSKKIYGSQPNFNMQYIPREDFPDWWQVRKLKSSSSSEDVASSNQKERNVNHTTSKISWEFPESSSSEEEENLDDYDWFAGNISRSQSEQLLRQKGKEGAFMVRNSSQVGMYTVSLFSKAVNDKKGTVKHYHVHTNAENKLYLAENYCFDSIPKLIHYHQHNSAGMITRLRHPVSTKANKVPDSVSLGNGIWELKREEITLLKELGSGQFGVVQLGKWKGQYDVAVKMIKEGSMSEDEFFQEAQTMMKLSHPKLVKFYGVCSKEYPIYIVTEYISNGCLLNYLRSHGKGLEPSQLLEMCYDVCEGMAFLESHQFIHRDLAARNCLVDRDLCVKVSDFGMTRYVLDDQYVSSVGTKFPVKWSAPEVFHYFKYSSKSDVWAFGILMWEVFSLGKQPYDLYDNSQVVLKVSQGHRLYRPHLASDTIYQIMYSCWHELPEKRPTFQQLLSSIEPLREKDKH
# [7] = target: Tyrosine-protein kinase BTK (Homo sapiens, UniProt Q06187); assay: Inhibition of recombinant full length His-tagged human BTK cytoplasmic domain expressed in baculovirus expression system by Z'-Lyte assay; in short: as §1
# Chain of Tyrosine-protein kinase BTK (Q06187 whole entry, the tested form may be a part): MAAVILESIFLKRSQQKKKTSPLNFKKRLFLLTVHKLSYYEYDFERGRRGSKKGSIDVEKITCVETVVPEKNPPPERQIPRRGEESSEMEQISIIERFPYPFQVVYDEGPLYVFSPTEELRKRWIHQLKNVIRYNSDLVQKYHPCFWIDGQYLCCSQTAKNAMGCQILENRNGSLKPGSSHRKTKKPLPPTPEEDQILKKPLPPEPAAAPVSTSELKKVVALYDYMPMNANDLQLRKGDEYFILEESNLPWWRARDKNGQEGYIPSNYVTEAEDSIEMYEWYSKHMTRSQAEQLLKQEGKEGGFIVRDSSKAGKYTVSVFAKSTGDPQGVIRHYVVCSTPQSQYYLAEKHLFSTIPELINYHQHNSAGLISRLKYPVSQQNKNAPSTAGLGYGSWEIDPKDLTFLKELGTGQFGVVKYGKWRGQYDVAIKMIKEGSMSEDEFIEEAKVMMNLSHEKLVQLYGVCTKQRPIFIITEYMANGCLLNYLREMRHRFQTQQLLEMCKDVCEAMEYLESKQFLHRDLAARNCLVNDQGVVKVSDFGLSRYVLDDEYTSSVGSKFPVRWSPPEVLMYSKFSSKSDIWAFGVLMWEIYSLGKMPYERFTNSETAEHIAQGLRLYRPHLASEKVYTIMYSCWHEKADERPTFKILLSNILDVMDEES
# [8] = Selectivity index, ratio of CC50 for cytotoxicity against human HuH7 to IC90 for antiviral activity against Dengue virus serotype 2 strain New Guinea C infected in HuH7 cells
# In short: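 Huh7 cells infected with DENV2, then treated across a concentration range. At 24 h, cell viability was measured, and secreted infectious virus was titrated by focus-forming assay. CC50 (50% cytotoxicity) and IC90 (1-log10 reduction in infectious progeny) were fitted by non-linear regression. Experimental duplicates, n ≥ 2 repeats.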
# [9] = Tmax in Swiss albino mouse at 10 mg/kg, po by LC/MS/MS method; format: ADME, organism-based; settings: in vivo
# In short: (§2)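 Mouse pharmacokinetics after intravenous, oral or intraperitoneal dosing; plasma parameters derived were T1/2, Tmax, Cmax, AUClast, AUCinf, clearance, Vss and oral bioavailability F.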
# [10] = Tmax in Swiss albino mouse at 10 mg/kg, ip by LC/MS/MS method; format: ADME, organism-based; settings: in vivo; in short: as §2
# [11] = Tmax in Swiss albino mouse at 50 mg/kg, ip by LC/MS/MS method; format: ADME, organism-based; settings: in vivo; in short: as §2
# [12] = Cmax in Swiss albino mouse at 2 mg/kg, iv by LC/MS/MS method; format: ADME, organism-based; set-up: dose 2 mg/kg, route intravenous; settings: in vivo; in short: as §2
# [13] = Cmax in Swiss albino mouse at 10 mg/kg, po by LC/MS/MS method; format: ADME, organism-based; set-up: dose 10 mg/kg, route oral; settings: in vivo; in short: as §2
# [14] = Cmax in Swiss albino mouse at 50 mg/kg, ip by LC/MS/MS method; format: ADME, organism-based; set-up: dose 50 mg/kg, route intraperitoneal; settings: in vivo; in short: as §2
# [15] = AUClast in Swiss albino mouse at 2 mg/kg, iv by LC/MS/MS method; format: ADME, organism-based; set-up: dose 2 mg/kg, route intravenous, time 0 - last; settings: in vivo
# [16] = AUClast in Swiss albino mouse at 10 mg/kg, po by LC/MS/MS method; format: ADME, organism-based; set-up: dose 10 mg/kg, time 0 - last, route oral; settings: in vivo
# [17] = AUClast in Swiss albino mouse at 50 mg/kg, ip by LC/MS/MS method; format: ADME, organism-based; set-up: dose 50 mg/kg, route intraperitoneal, time 0 - last; settings: in vivo
# [18] = AUC (infinity) in Swiss albino mouse at 2 mg/kg, iv by LC/MS/MS method; format: ADME, organism-based; set-up: dose 2 mg/kg, route intravenous, time infinity; settings: in vivo
# [19] = AUC (infinity) in Swiss albino mouse at 10 mg/kg, ip by LC/MS/MS method; format: ADME, organism-based; set-up: dose 10 mg/kg, route intraperitoneal, time infinity; settings: in vivo
# [20] = AUC (infinity) in Swiss albino mouse at 50 mg/kg, ip by LC/MS/MS method; format: ADME, organism-based; set-up: dose 50 mg/kg, time infinity, route intraperitoneal; settings: in vivo
# [21] = Clearance in Swiss albino mouse at 2 mg/kg, iv by LC/MS/MS method; format: ADME, organism-based; settings: in vivo; in short: as §2
smiles,measurement,setting,value
Cc1ccc(-n2c(=O)ccc3ccc4ccc(-c5cnn(C)c5)cc4c32)cc1NC(=O)/C=C/CN(C)C,CC50 at 24 h,[1],12000 to 20000 nM
same,Activity,[2],65%
same,half-life at 1 µM,[3],15.6 min
same,IC50,[4],1790 nM
same,IC50,[5],> 10000 nM
same,IC50,[6],2420 nM
same,IC50,[7],911 nM
same,Selectivity Index,[8],35
same,Tmax,[9],60 min
same,Tmax,[10],15 min
same,Tmax,[11],4.8 min
same,Cmax,[12],462 ng/mL
same,Cmax,[13],40.4 ng/mL
same,Cmax,[14],4510 ng/mL
same,AUC(0-t),[15],161 ng·h/mL
same,AUC(0-t),[16],95.4 ng·h/mL
same,AUC(0-t),[17],8220 ng·h/mL
same,AUC(0-inf),[18],167 ng·h/mL
same,AUC(0-inf),[19],1210 ng·h/mL
same,AUC(0-inf),[20],8550 ng·h/mL
same,clearance,[21],199 mL/min/kg
